# Source: ChEMBL document CHEMBL1125563, “Selective, centrally acting serotonin 5-HT2 antagonists. 1. 2- and 6-substituted 1-phenyl-3-(4-piperidinyl)-1H-indoles” (J Med Chem, 1992)
# Experiments:
# Mus musculus [1] = species: Mus musculus; assay: Compound was evaluated for the inhibition of isolation-induced aggression at a threshold of 180 seconds; 1.1-2.6; assay type: functional
# Summary of the method: (§1)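 Isolated male NMRI mice (3 weeks) trained to attack a nonaggressive intruder of the same strain; only mice with attack latency <25 s included. Pretested just before dosing and 2 h after sc test substance; observation maximum 180 s; at least eight mice per dose.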
# Mus musculus [2] = species: Mus musculus; assay: Compound was evaluated for the inhibition of isolation-induced aggression at a threshold of, 90 seconds; 1.3-2.9; assay type: functional; summary of the method: as §1
# Rattus norvegicus [3] = assay: Compound was evaluated for the inhibition of quipazine-induced head twitches after 2 h (administered subcutaneously); 0.011-0.12; assay type: functional; conditions: sc
# Rattus norvegicus [4] = assay: Compound was evaluated for the inhibition of quipazine-induced head twitches after 24 hr (administered subcutaneously); 0.014-0.48; conditions: sc
# [5] = target: Serotonin 2 (5-HT2) receptor (Rattus norvegicus, UniProt P30994+P08909+P14842); assay: Displacement of [3H]ketanserin from 5-hydroxytryptamine 2 receptor from rat cortical membranes.; assay type: cell membranes, Membrane
# Summary of the method: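 [3H]ketanserin displacement from rat cortical membranes (5-HT2). Five concentrations across three decades in triplicate, two full curves; IC50 estimated on a log-concentration scale, given as logarithmic mean of at least two determinations.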
# [6] = target: T1, Adrenergic receptor alpha-1 (Rattus norvegicus, UniProt P15823+P23944+P43140); assay: Displacement of [3H]prazosin from Alpha-1 adrenergic receptor of whole rat brain membranes; assay type: cell membranes, Membrane
# T1 sequence (P15823 whole entry): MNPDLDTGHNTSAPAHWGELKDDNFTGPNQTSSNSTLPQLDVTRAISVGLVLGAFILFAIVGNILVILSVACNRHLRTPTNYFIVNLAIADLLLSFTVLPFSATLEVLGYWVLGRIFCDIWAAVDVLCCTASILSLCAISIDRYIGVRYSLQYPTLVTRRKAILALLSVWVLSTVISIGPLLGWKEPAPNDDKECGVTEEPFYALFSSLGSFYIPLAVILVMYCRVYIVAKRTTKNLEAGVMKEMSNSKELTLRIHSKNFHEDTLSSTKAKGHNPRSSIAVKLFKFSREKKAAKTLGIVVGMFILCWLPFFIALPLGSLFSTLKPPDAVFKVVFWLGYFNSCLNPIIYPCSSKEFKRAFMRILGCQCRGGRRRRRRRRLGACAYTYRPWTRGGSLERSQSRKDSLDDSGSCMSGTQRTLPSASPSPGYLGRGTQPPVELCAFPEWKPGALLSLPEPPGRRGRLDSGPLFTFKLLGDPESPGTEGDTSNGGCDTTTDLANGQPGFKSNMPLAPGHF
# T1 sequence (P23944 whole entry): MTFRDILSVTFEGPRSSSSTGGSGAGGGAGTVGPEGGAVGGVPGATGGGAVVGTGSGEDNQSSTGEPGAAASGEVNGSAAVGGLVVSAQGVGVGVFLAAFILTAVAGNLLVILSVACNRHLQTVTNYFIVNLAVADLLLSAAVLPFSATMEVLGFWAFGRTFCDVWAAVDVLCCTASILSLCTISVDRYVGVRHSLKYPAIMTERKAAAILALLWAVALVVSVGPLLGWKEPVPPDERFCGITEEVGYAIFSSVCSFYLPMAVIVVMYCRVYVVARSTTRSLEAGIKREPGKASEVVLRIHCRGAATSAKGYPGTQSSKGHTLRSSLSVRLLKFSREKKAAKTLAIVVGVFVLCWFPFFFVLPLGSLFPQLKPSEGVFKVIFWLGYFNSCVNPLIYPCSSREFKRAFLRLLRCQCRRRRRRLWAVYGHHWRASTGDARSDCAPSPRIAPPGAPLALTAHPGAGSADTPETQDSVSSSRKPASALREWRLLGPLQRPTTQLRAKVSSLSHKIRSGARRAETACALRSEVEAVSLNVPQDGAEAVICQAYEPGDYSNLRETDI
# T1 sequence (P43140 whole entry): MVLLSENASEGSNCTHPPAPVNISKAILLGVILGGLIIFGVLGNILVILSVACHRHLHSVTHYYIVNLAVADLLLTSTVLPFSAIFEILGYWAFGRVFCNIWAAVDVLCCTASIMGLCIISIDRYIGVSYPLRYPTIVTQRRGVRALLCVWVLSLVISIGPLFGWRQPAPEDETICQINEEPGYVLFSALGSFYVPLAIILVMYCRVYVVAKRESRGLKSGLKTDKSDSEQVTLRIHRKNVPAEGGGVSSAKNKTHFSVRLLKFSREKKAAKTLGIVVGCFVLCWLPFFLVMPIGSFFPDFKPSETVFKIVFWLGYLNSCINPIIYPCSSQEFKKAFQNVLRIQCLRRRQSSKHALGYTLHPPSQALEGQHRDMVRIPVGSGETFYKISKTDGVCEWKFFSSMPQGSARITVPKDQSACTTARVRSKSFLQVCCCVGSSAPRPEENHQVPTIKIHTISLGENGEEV
# Summary of the method: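 α1 adrenoceptor binding measured as displacement of [3H]prazosin from whole rat brain membranes. Five test-drug concentrations spanning three decades in triplicate, two full curves; IC50 from log concentration-effect curves, logarithmic mean of at least two determinations.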
# Rattus norvegicus [7] = assay: Compound was evaluated for the inhibition of pergolide-induced reactions after 2 hr (administered subcutaneously); 1.8-14.4; assay type: functional; conditions: sc
# Summary of the method: (§2)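 Male Wistar rats with unilateral 6-OHDA lesions; test drug sc 2 h before pergolide (0.05 µmol/kg sc) to induce contralateral circling. Effect of each dose expressed as percent of mean of control sessions 1 week before and 1 week after, per rat; at least four rats per dose; ED50 by log-probit analysis.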
# Rattus norvegicus [8] = assay: Compound was evaluated for the inhibition of quipazine-induced head twitches after 24 hr (administered perorally); 0.12-0.57; assay type: functional; conditions: po
# Rattus norvegicus [9] = assay: Compound was evaluated for the inhibition of quipazine-induced head twitches after 2 h (administered subcutaneously); 0.064-0.18; assay type: functional; conditions: sc
# Mus musculus [10] = species: Mus musculus; assay: Compound was evaluated for the inhibition of isolation-induced aggression at a threshold of, 90 seconds; assay type: functional; summary of the method: as §1
# Rattus norvegicus [11] = assay: Compound was evaluated for the inhibition of pergolide-induced reactions after 2 hr (administered subcutaneously); assay type: functional; conditions: sc; summary of the method: as §2
# Mus musculus [12] = species: Mus musculus; assay: Compound was evaluated for the inhibition of isolation-induced aggression at a threshold of 180 seconds; assay type: functional; summary of the method: as §1
# Rattus norvegicus [13] = assay: Compound was evaluated for the inhibition of quipazine-induced head twitches after 24 hr (administered subcutaneously); 0.017-0.16; assay type: functional; conditions: sc
# Rattus norvegicus [14] = assay: Compound was evaluated for the inhibition of quipazine-induced head twitches after 24 hr (administered perorally); 0.026-0.12; assay type: functional; conditions: po
# Rattus norvegicus [15] = assay: Compound was evaluated for the inhibition of quipazine-induced head twitches after 24 hr (administered subcutaneously); 0.0089-0.12; assay type: functional; conditions: sc
# Rattus norvegicus [16] = assay: Compound was evaluated for the inhibition of quipazine-induced head twitches after 24 hr (administered perorally); 0.017-0.18; assay type: functional; conditions: po
# Rattus norvegicus [17] = assay: Compound was evaluated for the inhibition of quipazine-induced head twitches after 2 hr (administered subcutaneously); 0.0027-0.073; assay type: functional; conditions: sc
# Rattus norvegicus [18] = assay: Compound was evaluated for the inhibition of quipazine-induced head twitches after 24 hr (administered perorally); 0.0091-0.16; conditions: po
# Rattus norvegicus [19] = assay: Compound was evaluated for the inhibition of pergolide-induced reactions after 2 hr (administered subcutaneously); 12-50; assay type: functional; conditions: sc; summary of the method: as §2
# D(2) dopamine receptor = D(2) dopamine receptor (Rattus norvegicus, UniProt P61169); assay: Displacement of [3H]-spiperone from Dopamine receptor D2 from rat striatal membranes; assay type: cell membranes, Membrane
# D(2) dopamine receptor, sequence (P61169 whole entry): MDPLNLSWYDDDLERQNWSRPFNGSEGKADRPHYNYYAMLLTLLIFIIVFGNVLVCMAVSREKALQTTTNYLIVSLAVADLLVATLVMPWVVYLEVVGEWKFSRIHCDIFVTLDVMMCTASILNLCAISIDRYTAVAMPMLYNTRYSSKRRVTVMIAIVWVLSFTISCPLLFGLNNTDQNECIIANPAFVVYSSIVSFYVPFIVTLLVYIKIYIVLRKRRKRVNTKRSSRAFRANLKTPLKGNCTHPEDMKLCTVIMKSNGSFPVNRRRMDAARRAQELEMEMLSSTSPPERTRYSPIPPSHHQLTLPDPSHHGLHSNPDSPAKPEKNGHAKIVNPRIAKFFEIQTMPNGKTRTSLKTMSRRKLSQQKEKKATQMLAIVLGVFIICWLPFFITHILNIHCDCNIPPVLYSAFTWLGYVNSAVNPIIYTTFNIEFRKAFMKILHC
# Summary of the method: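 [3H]spiperone displacement from rat striatal membranes (D2). Five test-drug concentrations over three decades, in triplicate, two full curves; IC50 from log concentration-effect curves, reported as logarithmic mean of at least two determinations.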
# Rattus norvegicus [20] = assay: Compound was evaluated for the inhibition of quipazine-induced head twitches after 2 hr (administered subcutaneously); 0.012-0.095; assay type: functional; conditions: sc
# Rattus norvegicus [21] = assay: Compound was evaluated for the inhibition of pergolide-induced reactions after 2 hr (administered subcutaneously); 9.7-87; assay type: functional; conditions: sc; summary of the method: as §2
# Rattus norvegicus [22] = assay: Compound was evaluated for the inhibition of quipazine-induced head twitches after 2 hr (administered subcutaneously); 0.072-0.45; assay type: functional; conditions: sc
# Rattus norvegicus [23] = assay: Compound was evaluated for the inhibition of pergolide-induced reactions after 2 hr (administered subcutaneously); 9.7-87; conditions: sc
# Rattus norvegicus [24] = assay: Compound was evaluated for the inhibition of quipazine-induced head twitches after 24 h (administered perorally); 0.031-0.20; assay type: functional; conditions: po
# Mus musculus [25] = species: Mus musculus; assay: Compound was evaluated for the inhibition of isolation-induced aggression at a threshold of 180 seconds; 2.3-12.4; assay type: functional
# Mus musculus [26] = species: Mus musculus; assay: Compound was evaluated for the inhibition of isolation-induced aggression at a threshold of, 90 seconds; 3.5-18.4; assay type: functional
# [27] = target: T2, Alpha-1A adrenergic receptor (Rattus norvegicus, UniProt P43140); assay: Compound was tested for the displacement of [3H]prazosin from alpha-1 adrenergic receptor of rat whole brain membranes
# T2 sequence (P43140 whole entry): T1 sequence (P43140 whole entry)
# Rattus norvegicus [28] = assay: Compound was evaluated for the inhibition of quipazine-induced head twitches after 2 hr (administered subcutaneously); 0.056-0.18; assay type: functional; conditions: sc
# Rattus norvegicus [29] = assay: Compound was evaluated for the inhibition of quipazine-induced head twitches after 24 hr (administered subcutaneously); 0.35-2.7; assay type: functional; conditions: sc
# Mus musculus [30] = species: Mus musculus; assay: Compound was evaluated for the inhibition of isolation-induced aggression at a threshold of 180 seconds
# Mus musculus [31] = species: Mus musculus; assay: Compound was evaluated for the inhibition of isolation-induced aggression at a threshold of, 90 seconds
smiles,measurement,setting,value
O=C1NCCN1CCN1CCC(c2cn(-c3ccc(F)cc3)c3ccccc23)CC1,ED50,Mus musculus [1],1.7 µmol/kg
same,ED50,Mus musculus [2],1.9 µmol/kg
same,ED50,Rattus norvegicus [3],0.036 µmol/kg
same,ED50,Rattus norvegicus [4],0.082 µmol/kg
same,IC50,[5],0.72 nM
same,IC50,[6],3 nM
same,ED50,Rattus norvegicus [7],5.1 µmol/kg
same,ED50,Rattus norvegicus [8],0.26 µmol/kg
CC(C)N1CCN(CCN2CCC(c3cn(-c4ccc(F)cc4)c4cc(Cl)ccc34)CC2)C1=O,ED50,Rattus norvegicus [9],0.11 µmol/kg
same,ED50,Mus musculus [10],2.3 µmol/kg
same,ED50,Rattus norvegicus [11],> 17 µmol/kg
same,IC50,[5],1.5 nM
same,ED50,Mus musculus [12],2 µmol/kg
same,ED50,Rattus norvegicus [13],0.052 µmol/kg
same,IC50,[6],70 nM
same,ED50,Rattus norvegicus [14],0.055 µmol/kg
Cc1ccc2c(C3CCN(CCN4CCN(C(C)C)C4=O)CC3)cn(-c3ccccc3)c2c1,ED50,Mus musculus [10],> 11 µmol/kg
same,ED50,Rattus norvegicus [11],> 22 µmol/kg
same,IC50,[5],2 nM
same,ED50,Mus musculus [12],> 11 µmol/kg
same,ED50,Rattus norvegicus [15],0.032 µmol/kg
same,ED50,Rattus norvegicus [16],0.056 µmol/kg
same,IC50,[6],120 nM
same,ED50,Rattus norvegicus [17],0.014 µmol/kg
O=C1NCCN1CCN1CCC(c2cn(-c3ccc(F)cc3)c3cc(F)ccc23)CC1,ED50,Rattus norvegicus [18],0.038 µmol/kg
same,ED50,Rattus norvegicus [19],25 µmol/kg
same,IC50,[5],0.73 nM
same,IC50,D(2) dopamine receptor,36 nM
same,IC50,[6],2.2 nM
same,ED50,Rattus norvegicus [20],0.034 µmol/kg
Cc1c(C2CCN(CCN3CCNC3=O)CC2)c2ccccc2n1-c1ccc(F)cc1,ED50,Rattus norvegicus [21],29 µmol/kg
same,IC50,[5],0.59 nM
same,IC50,[6],76 nM
same,ED50,Rattus norvegicus [22],0.18 µmol/kg
same,ED50,Rattus norvegicus [23],29 µmol/kg
same,ED50,Rattus norvegicus [24],0.078 µmol/kg
c1cc2c(c(N3CCNCC3)c1)OCCO2 [ELTOPRAZINE],ED50,Mus musculus [25],5.4 µmol/kg
same,ED50,Mus musculus [26],8 µmol/kg
Cc1nc2sccn2c(=O)c1CCN1CCC(=C(c2ccc(F)cc2)c2ccc(F)cc2)CC1 [RITANSERIN],IC50,[27],47 nM
same,ED50,Rattus norvegicus [11],> 21 µmol/kg
same,ED50,Rattus norvegicus [28],0.1 µmol/kg
same,ED50,Rattus norvegicus [29],0.98 µmol/kg
same,ED50,Mus musculus [30],> 10 µmol/kg
same,ED50,Mus musculus [31],> 10 µmol/kg
